Laboratory results taken from ChEMBL document CHEMBL1135426, “Synthesis, receptor potency, and selectivity of halogenated diphenylpiperidines as serotonin 5-HT2A ligands for PET or SPECT brain imaging” (J Med Chem, 2002).

How the values were obtained:
[1] = molecular target: T1, Adrenergic receptor alpha-2 (Rattus norvegicus, UniProt P22086+P19328+P22909); test: Binding affinity (Ki) at Alpha-2 adrenergic receptor homogenates of whole rat brain were incubated [3H]MK-912 for 80 min at room temperature, using […] as the blank agent; assay type: tissue-based
T1 sequence (P22086 whole entry): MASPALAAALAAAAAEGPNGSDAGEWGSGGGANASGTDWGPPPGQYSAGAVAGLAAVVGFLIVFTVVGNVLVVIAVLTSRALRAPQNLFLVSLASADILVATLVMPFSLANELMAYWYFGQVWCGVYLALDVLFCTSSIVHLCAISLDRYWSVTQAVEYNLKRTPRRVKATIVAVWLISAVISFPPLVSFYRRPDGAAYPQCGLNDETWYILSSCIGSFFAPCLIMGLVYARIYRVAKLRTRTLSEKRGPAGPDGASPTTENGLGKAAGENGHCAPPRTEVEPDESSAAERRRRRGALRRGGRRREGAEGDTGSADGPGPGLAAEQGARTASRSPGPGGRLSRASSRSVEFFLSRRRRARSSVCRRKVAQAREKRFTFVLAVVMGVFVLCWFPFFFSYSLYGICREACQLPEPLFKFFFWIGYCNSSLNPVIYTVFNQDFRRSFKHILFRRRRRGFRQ
T1 sequence (P19328 whole entry): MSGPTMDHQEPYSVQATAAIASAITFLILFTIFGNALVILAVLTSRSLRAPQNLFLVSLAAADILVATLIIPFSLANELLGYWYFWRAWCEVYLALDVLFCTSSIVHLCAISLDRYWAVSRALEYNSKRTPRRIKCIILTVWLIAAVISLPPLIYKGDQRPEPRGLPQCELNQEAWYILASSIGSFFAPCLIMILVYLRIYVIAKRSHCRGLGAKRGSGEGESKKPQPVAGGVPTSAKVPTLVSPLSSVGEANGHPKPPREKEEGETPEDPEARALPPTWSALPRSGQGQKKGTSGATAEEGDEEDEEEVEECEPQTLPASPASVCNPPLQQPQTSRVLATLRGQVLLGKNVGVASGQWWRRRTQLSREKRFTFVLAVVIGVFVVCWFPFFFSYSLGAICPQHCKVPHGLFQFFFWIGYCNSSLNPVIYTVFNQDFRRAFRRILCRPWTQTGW
T1 sequence (P22909 whole entry): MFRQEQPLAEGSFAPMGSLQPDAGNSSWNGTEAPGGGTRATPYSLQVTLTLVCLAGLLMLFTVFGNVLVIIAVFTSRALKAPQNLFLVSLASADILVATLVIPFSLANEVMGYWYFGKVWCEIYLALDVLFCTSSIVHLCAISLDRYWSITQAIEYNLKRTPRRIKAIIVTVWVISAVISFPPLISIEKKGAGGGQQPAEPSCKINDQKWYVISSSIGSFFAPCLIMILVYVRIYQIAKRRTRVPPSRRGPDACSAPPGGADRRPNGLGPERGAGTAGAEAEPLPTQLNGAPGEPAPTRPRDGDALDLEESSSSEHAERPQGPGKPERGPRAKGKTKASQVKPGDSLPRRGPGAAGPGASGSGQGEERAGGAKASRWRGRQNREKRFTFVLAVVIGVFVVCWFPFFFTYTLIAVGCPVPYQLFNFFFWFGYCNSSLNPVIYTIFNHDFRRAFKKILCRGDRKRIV
How it was run: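 Whole rat brain homogenate (minus cerebellum) with 1.0 nM [3H]MK-912, 80 min at room temperature. 10 µM phentolamine defines nonspecific binding. Filter harvest and scintillation counting. Concentration-inhibition curves (≥6 concentrations) give IC50 ± SE, converted to Ki via Cheng-Prusoff with the radioligand's apparent Kd.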

[2] = molecular target: 5-hydroxytryptamine receptor 6 (Homo sapiens, UniProt P50406); test: Tested on cell membranes from transfected cells selectively expressing human 5-hydroxytryptamine 6 receptor incubated with 1 nM [3H]LSD
How it was run: (§1)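 Membranes (1-10 µg protein) from transfected cells expressing human 5-HT6 or 5-HT7, incubated with 1 nM [3H]LSD, room temperature, 90 min, in the dark. 10 µM clozapine as blank. Filter harvest and tritium counting. IC50 from multi-concentration competition, converted to Ki via Cheng-Prusoff.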

[3] = molecular target: T2, 5-hydroxytryptamine receptor 2C (Homo sapiens, UniProt P28335); test: Tested on transfected cell membranes selectively expressing human 5-hydroxytryptamine 2C receptor using [3H]mesulergine
T2 sequence (P28335 whole entry): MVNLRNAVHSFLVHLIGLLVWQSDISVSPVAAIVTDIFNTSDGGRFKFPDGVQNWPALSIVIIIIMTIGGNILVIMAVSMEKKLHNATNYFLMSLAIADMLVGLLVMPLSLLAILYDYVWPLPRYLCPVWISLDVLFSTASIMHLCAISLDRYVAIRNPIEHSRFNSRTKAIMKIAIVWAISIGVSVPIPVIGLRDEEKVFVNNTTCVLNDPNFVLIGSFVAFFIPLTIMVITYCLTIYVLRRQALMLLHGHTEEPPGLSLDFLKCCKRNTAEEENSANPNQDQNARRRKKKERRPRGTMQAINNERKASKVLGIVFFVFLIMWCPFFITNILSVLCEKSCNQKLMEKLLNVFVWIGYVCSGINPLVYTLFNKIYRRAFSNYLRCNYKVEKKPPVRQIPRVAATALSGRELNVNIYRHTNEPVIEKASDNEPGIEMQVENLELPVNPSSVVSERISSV
How it was run: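 Transfected cell membranes expressing human 5-HT2C, incubated with 0.80 nM [3H]mesulergine at room temperature for 60 min. Nonspecific binding with 10 µM clozapine. Filtration and scintillation counting. IC50 ± SE from concentration-inhibition curves, converted to Ki by Cheng-Prusoff using the radioligand Kd.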

[4] = molecular target: T3, Adrenergic receptor alpha-1 (Rattus norvegicus, UniProt P15823+P23944+P43140); test: Binding affinity (Ki) at Alpha-1 adrenergic receptor using rat brain cells with prazosin (0.20 nM) as a radioligand and […] as a blank agent; assay type: cell-based
T3 sequence (P15823 whole entry): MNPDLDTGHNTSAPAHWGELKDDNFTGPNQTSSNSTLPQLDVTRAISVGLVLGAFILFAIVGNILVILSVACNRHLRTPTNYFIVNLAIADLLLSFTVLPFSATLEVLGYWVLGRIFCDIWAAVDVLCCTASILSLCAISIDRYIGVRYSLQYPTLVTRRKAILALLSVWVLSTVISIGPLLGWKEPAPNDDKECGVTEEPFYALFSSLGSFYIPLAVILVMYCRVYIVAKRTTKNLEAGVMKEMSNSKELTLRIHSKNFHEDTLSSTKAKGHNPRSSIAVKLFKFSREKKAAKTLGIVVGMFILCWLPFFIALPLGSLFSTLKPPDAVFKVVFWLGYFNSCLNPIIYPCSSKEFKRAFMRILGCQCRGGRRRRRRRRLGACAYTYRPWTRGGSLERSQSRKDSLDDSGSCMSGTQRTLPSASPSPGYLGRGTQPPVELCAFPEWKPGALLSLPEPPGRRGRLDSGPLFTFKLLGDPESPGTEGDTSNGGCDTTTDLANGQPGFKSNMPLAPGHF
T3 sequence (P23944 whole entry): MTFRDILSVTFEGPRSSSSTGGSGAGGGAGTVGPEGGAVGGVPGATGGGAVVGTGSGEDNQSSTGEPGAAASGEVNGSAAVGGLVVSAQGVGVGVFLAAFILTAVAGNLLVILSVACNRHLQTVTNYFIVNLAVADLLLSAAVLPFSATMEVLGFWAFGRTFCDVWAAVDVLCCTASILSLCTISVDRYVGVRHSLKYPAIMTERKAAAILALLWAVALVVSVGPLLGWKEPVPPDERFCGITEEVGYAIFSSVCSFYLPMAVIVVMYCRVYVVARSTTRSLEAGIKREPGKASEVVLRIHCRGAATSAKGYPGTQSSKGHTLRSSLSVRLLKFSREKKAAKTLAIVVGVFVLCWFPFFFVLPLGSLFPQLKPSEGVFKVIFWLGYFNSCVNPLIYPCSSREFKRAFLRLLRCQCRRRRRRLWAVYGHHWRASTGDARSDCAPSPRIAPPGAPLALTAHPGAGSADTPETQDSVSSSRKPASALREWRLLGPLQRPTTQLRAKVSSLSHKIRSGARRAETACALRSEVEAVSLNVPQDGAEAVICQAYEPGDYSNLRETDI
T3 sequence (P43140 whole entry): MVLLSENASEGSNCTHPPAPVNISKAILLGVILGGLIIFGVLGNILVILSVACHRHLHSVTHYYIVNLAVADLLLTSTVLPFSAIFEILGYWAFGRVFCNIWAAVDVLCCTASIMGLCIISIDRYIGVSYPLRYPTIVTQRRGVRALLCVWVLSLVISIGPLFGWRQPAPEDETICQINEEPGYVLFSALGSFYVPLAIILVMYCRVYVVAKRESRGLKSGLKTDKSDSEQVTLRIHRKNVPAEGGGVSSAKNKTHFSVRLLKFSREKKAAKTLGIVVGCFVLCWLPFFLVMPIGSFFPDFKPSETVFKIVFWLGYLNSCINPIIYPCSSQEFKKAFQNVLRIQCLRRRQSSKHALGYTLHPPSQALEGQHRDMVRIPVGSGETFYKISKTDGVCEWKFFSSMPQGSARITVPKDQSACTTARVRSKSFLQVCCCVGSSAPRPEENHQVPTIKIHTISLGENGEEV
How it was run: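 Whole rat brain homogenate (excluding cerebellum) incubated with 0.20 nM [3H]prazosin, 30 °C, 30 min. Nonspecific binding defined with 2 µM phentolamine. Filtration harvest, tritium counted by scintillation. Screened at 1 and 10 µM; ≥6 concentrations if ≥30% inhibition at 1 µM. IC50 from curve fit, converted to Ki by Cheng-Prusoff using the radioligand Kd.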

[5] = molecular target: 5-hydroxytryptamine receptor 7 (Homo sapiens, UniProt P34969); test: Tested on cell membranes from transfected cells selectively expressing human 5-hydroxytryptamine 7 receptor incubated with 1 nM [3H]LSD; how it was run: as §1
[6] = molecular target: T4, 5-hydroxytryptamine receptor 2A (Homo sapiens, UniProt P28223); test: Tested on genetically transfected COS7 cell membranes selectively expressing human 5-hydroxytryptamine 2A receptor, using [3H]ketanserin as radioligand; assay type: cell-based, COS-7
How it was run: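 Membranes of transfected COS-7 cells expressing human 5-HT2A, with 1.0 nM [3H]ketanserin, room temperature, 60 min. 10 µM altanserin as blank. Filtration and scintillation counting. Competition curves over ≥6 concentrations yield IC50 ± SE. Ki obtained by Cheng-Prusoff from the radioligand apparent Kd.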

D(2) dopamine receptor = D(2) dopamine receptor (Rattus norvegicus, UniProt P61169); test: Binding affinity (Ki) at Dopamine receptor D2 using rat caudate cells with nemonapride (0.075 nM) as a radioligand and […] as a blank agent
How it was run: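 Rat caudate-putamen homogenate incubated with 75 pM [3H]nemonapride at 30 °C for 90 min. Nonspecific binding defined with 10 µM haloperidol. Bound radioactivity collected on glass fiber filters and counted. IC50 ± SE from ≥6-concentration inhibition curves, converted to Ki by Cheng-Prusoff using the radioligand Kd.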

[7] = molecular target: T3, Adrenergic receptor alpha-1; test: Binding affinity at Alpha-1 adrenergic receptor using rat forebrain cells with prazosin (0.20 nM) as radioligand and […] as blank agent
[8] = molecular target: T3, Adrenergic receptor alpha-1; test: Binding affinity (Ki) at Alpha-1 adrenergic receptor using rat forebrain cells with prazosin (0.20 nM) as a radioligand and […] as a blank agent
[9] = molecular target: T4, 5-hydroxytryptamine receptor 2A; test: Binding affinity against 5-hydroxytryptamine 2A receptor in humans
How it was run: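 Membranes of transfected COS-7 cells expressing human 5-HT2A, with 1.0 nM [3H]ketanserin, room temperature, 60 min. 10 µM altanserin as blank. Filtration and scintillation counting. Ki obtained by Cheng-Prusoff from the radioligand apparent Kd.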

T4 sequence (P28223 whole entry): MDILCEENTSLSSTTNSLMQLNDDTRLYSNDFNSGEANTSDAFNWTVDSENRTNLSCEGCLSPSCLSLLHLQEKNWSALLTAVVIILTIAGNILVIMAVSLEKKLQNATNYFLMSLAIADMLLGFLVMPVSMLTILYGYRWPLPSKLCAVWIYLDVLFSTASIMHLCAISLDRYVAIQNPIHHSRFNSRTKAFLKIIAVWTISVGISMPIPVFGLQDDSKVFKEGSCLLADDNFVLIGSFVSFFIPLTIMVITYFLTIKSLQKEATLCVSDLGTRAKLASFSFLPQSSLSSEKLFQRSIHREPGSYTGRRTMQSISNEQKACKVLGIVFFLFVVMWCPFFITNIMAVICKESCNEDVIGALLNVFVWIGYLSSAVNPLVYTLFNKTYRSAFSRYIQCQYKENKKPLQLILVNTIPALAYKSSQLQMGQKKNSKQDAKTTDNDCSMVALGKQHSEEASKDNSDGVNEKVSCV
Sequence of 5-hydroxytryptamine receptor 7 (P34969 whole entry): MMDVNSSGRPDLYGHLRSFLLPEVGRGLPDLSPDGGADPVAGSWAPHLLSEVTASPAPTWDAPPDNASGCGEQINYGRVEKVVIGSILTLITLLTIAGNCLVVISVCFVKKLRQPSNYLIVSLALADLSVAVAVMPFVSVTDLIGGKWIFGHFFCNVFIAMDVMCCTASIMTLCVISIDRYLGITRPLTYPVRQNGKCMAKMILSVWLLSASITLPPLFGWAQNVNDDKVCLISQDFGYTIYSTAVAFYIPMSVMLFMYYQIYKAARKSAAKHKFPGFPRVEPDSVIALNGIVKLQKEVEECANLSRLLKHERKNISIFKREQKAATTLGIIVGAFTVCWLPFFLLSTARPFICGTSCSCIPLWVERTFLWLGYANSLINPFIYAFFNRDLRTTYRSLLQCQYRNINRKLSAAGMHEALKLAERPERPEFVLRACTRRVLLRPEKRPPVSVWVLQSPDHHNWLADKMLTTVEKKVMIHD
Sequence of D(2) dopamine receptor (P61169 whole entry): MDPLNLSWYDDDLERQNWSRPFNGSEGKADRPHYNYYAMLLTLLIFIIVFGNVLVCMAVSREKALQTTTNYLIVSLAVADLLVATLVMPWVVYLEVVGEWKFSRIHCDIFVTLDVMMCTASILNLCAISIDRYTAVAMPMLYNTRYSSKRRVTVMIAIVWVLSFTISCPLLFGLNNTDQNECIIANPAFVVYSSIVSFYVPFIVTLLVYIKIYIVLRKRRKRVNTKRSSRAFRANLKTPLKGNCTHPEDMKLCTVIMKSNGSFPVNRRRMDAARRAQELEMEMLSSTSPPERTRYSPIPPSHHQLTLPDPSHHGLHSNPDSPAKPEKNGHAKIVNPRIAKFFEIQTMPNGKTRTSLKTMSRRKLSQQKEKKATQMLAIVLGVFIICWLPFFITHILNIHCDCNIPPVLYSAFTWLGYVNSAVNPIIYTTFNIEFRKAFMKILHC
Sequence of 5-hydroxytryptamine receptor 6 (P50406 whole entry): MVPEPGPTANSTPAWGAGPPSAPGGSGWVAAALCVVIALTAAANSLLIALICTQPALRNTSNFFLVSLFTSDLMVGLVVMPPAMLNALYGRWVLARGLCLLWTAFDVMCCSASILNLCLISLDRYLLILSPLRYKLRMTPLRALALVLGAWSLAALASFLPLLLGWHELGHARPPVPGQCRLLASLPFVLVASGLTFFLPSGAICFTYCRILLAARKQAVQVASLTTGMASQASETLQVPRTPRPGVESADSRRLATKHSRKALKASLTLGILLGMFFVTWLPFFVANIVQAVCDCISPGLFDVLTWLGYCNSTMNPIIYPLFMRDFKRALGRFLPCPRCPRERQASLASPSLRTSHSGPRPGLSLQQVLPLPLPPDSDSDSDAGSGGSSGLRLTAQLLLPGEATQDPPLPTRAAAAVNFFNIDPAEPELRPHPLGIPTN

Row | Structure (SMILES) | Ki [1] [µM] | Ki [2] [µM] | Ki [3] [µM] | Ki [5] [µM] | Ki [6] [µM] | Ki (D(2) dopamine receptor) [µM] | also measured
1 | O=C(c1ccc(F)cc1)C1CCN(CCc2cccc(I)c2)CC1 | 0.244 | 0.0489 | 0.0166 | 0.00876 | 0.00051 | 0.0518 | Ki [4]: 0.00492 µM
2 | OC(c1ccc(F)cc1)C1CCN(CCc2ccc(F)cc2)CC1 (stereo not drawn) | 1.032 | > 10 | 0.503 | 1.34 | 0.00163 | > 10 | Ki [7]: 0.303 µM
3 | OC(c1ccc(F)cc1)C1CCN(Cc2ccccc2I)CC1 (stereo not drawn) | – | – | – | – | > 10 | – | –
4 | O=[N+]([O-])c1ccc(C(O)C2CCN(CCc3ccccc3)CC2)cc1 (stereo not drawn) | – | – | – | – | 0.00115 | – | –
5 | OC(c1ccc(F)cc1)C1CCN(CCc2cccc(I)c2)CC1 (stereo not drawn) | – | – | – | – | 0.0131 | – | –
6 | OC(c1ccc(F)cc1)C1CCN(Cc2cccc(I)c2)CC1 (stereo not drawn) | – | – | – | – | > 10 | – | –
7 | OC(c1ccc(F)cc1)C1CCN(Cc2ccc(I)cc2)CC1 (stereo not drawn) | – | – | – | – | > 10 | – | –
8 | O=C(c1ccc(F)cc1)C1CCN(CCn2c(=S)[nH]c3ccccc3c2=O)CC1 [ALTANSERIN] | – | – | – | – | – | – | Ki [9]: 0.0003 µM

Further lines, with some results ahead:

Row | Ki [1] [µM] | Ki [2] [µM] | Ki [3] [µM] | Ki [5] [µM] | Ki [6] [µM] | Ki (D(2) dopamine receptor) [µM] | Structure (SMILES) | also measured
9 | – | – | – | – | 0.0321 | – | OC(c1ccc(F)cc1)C1CCN(CCc2ccc(I)cc2)CC1 (stereo not drawn) | –
10 | 0.381 | 0.3 | 0.144 | 0.00732 | 0.00362 | 0.176 | O=C(c1ccc(F)cc1)C1CCN(CCc2ccc(I)cc2)CC1 | Ki [8]: 0.0261 µM
11 | 0.14 | 0.138 | 0.0355 | 0.00368 | 0.00195 | 0.0013 | O=C(c1ccc(F)cc1)C1CCN(CCc2ccccc2I)CC1 | Ki [7]: 0.0248 µM
12 | – | – | – | – | 0.0127 | – | O=C(c1ccc(F)cc1)C1CCN(Cc2cccc(I)c2)CC1 | –
13 | – | – | – | – | 0.00934 | – | O=C(c1ccc([N+](=O)[O-])cc1)C1CCN(CCc2ccccc2)CC1 | –
14 | – | – | – | – | 0.191 | – | O=C(c1ccc(F)cc1)C1CCN(Cc2ccccc2I)CC1 | –
15 | – | – | – | – | 0.227 | – | O=C(c1ccc(F)cc1)C1CCN(Cc2ccc(I)cc2)CC1 | –
16 | 0.813 | 0.43 | 0.0286 | 0.101 | 0.00091 | > 10 | OC(c1ccc(F)cc1)C1CCN(CCc2ccccc2I)CC1 (stereo not drawn) | Ki [8]: 0.108 µM
17 | 0.614 | 3 | 0.493 | 0.063 | 0.00954 | 0.453 | O=C(c1ccc(F)cc1)C1CCN(CCc2ccc(F)cc2)CC1 | Ki [7]: 0.0336 µM
